This passage reports MIC and Activity results from ChEMBL document CHEMBL3734716, “Labdane and Clerodane Diterpenoids from Colophospermum mopane” (2015).

Values after ≈ are worked out from the molar mass of the structure shown. Active and inactive are the calls of the source. The rule behind the calls is not given here.

In experiment [1] the test system is Klebsiella pneumoniae. Put plainly: Antibacterial activity against Klebsiella pneumoniae ATCC 13883 after 24 hrs using p-iodonitrotetrazolium violet dye. It counts as functional. The settings on record: ATCC 13883, 24 h. An outline of the steps:
(§1)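 Broth microdilution MIC. Compounds reconstituted in acetone at a 5 mg/mL starting concentration, then serially doubling-diluted in sterile distilled water. Inoculum approx. 1 × 10^6 CFU/mL. Plates sealed and incubated at 37 °C for 24 h. Growth read after adding p-iodonitrotetrazolium violet (0.4 mg/mL); purple-pink means growth. MIC taken as lowest concentration with no growth. Ciprofloxacin positive control (0.01 mg/mL); acetone solvent and culture controls.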

The subject of experiment [2] is Staphylococcus aureus. Nature of the experiment: Antibacterial activity against Staphylococcus aureus ATCC 25923 after 24 hrs using p-iodonitrotetrazolium violet dye. It counts as functional. The conditions noted are these: ATCC 25923, 24 h. The essentials:
as §1

For experiment [3], the system named is Enterococcus faecalis. Nature of the experiment: Antibacterial activity against Enterococcus faecalis ATCC 29212 after 24 hrs using p-iodonitrotetrazolium violet dye. It counts as functional. The conditions noted are these: ATCC 29212, 24 h. The essentials:
as §1

The species named for experiment [4] is Homo sapiens. Nature of the experiment: Modulation of alpha1beta2gamma2S GABAA receptor (unknown origin) expressed in xenopus oocytes assessed as potentiation of GABA-induced chloride current by two-electrode voltage clamp method. It counts as cell-based. On the technique in general: In two-electrode clamp one electrode senses voltage and the other passes current.

The test system of experiment [5] is Escherichia coli. Nature of the experiment: Antibacterial activity against Escherichia coli ATCC 8739 after 24 hrs using p-iodonitrotetrazolium violet dye. The settings on record: ATCC 8739, 24 h. It counts as functional. The essentials: as §1

On to `C/C(=C\C(=O)O)CC[C@]1(C)[C@@H](C)CC[C@]2(C)[C@H]1CC[C@H]1O[C@]12C`, for which the MIC (in general, the least concentration at which growth counts as inhibited) was 62.5 mg/L (≈ 195 µM) in experiment [1], 62.5 mg/L (≈ 195 µM) in experiment [2], 62.5 mg/L (≈ 195 µM) in experiment [3] and above 250 mg/L in experiment [5]. The result in experiment [4] was inactive.
For the compound `C[C@H]1CC=C2[C@@H](CC[C@@H](O)C2(C)C)[C@]1(C)CCC1=CC(=O)OC1`, the MIC in experiment [1] was 62.5 mg/L (≈ 196 µM); in experiment [2] it was 93.7 mg/L (≈ 294 µM); in experiment [3], 62.5 mg/L (≈ 196 µM); in experiment [5], 125 mg/L (≈ 393 µM). Moreover, the outcome in experiment [4] was inactive.
Regarding `O=C(O)c1cn(C2CC2)c2cc(N3CCNCC3)c(F)cc2c1=O` [CIPROFLOXACIN], the MIC in experiment [1] came out at 0.078 mg/L (≈ 0.235 µM); in experiment [2], 0.156 mg/L (≈ 0.471 µM); in experiment [3] it was 0.156 mg/L (≈ 0.471 µM); in experiment [5] it was 0.156 mg/L (≈ 0.471 µM).
Take `CC(=O)O[C@@H]1CC[C@@]2(C)[C@@H](CC[C@H](C)[C@]23CC[C@](C)(CC(=O)O)O3)C1(C)C`: the MIC amounted to 62.5 mg/L (≈ 164 µM) in experiment [1], 125 mg/L (≈ 328 µM) in experiment [2], 62.5 mg/L (≈ 164 µM) in experiment [3] and 125 mg/L (≈ 328 µM) in experiment [5]. In experiment [4], the outcome was inactive.
In the case of `C[C@H]1CC[C@H]2C(C)(C)[C@H](O)CC[C@]2(C)[C@@]12CC[C@](C)(CC(=O)O)O2`, the MIC in experiment [1] is 62.5 mg/L (≈ 185 µM); in experiment [2], 125 mg/L (≈ 369 µM); in experiment [3] it was 62.5 mg/L (≈ 185 µM); in experiment [5] it was 125 mg/L (≈ 369 µM). In addition, the outcome in experiment [4] was inactive.
Regarding `C[C@H]1CC[C@H]2C(C)(C)[C@H](O)CC[C@]2(C)[C@@]12CC[C@@](C)(CCO)O2`, the MIC in experiment [1] amounted to 62.5 mg/L (≈ 193 µM); in experiment [2], 93.7 mg/L (≈ 289 µM); in experiment [3] it was 125 mg/L (≈ 385 µM); in experiment [5], 125 mg/L (≈ 385 µM). Moreover, the outcome in experiment [4] was inactive.
As for `C[C@@H]1CC[C@@]2(C)[C@H](CC[C@@H]3O[C@@]32C)[C@@]1(C)CCC1=CC(=O)OC1`, the result in experiment [4] was inactive.
Take `C/C(=C\C(=O)O)CC[C@]1(C)[C@@H](C)CC[C@@]2(C)C(CO)=CCC[C@@H]12`: the MIC amounted to 625 mg/L (≈ 1950 µM) in experiment [1], 62.5 mg/L (≈ 195 µM) in experiment [2], 62.5 mg/L (≈ 195 µM) in experiment [3] and 125 mg/L (≈ 390 µM) in experiment [5]. The outcome in experiment [4] was inactive.
`C[C@H]1CC[C@H]2C(C)(C)CCC[C@]2(C)[C@@]12CC[C@](C)(CC(=O)O)O2`: the MIC in experiment [1] is 46.9 mg/L (≈ 145 µM); in experiment [2] it was 62.5 mg/L (≈ 194 µM); in experiment [3], 125 mg/L (≈ 388 µM); in experiment [5], 125 mg/L (≈ 388 µM). For the same compound, the outcome in experiment [4] was inactive.
Take `C/C(=C\C(=O)O)CC[C@@]1(C)[C@H](C)CC[C@@]2(C)C(CO)=CCC[C@H]12` (relative stereo): the MIC in experiment [1] was 93.8 mg/L (≈ 293 µM); in experiment [2] it was 62.5 mg/L (≈ 195 µM); in experiment [3], 125 mg/L (≈ 390 µM); in experiment [5], 125 mg/L (≈ 390 µM). In experiment [4], the outcome was inactive.
For the compound `CC1=CCC[C@H]2[C@](C)(CC/C(C)=C/C(=O)O)[C@@H](C)CC[C@@]12C`, the MIC in experiment [1] was determined as 93.8 mg/L (≈ 308 µM); in experiment [2], 15.6 mg/L (≈ 51.2 µM); in experiment [3], 31.3 mg/L (≈ 103 µM); in experiment [5], 15.6 mg/L (≈ 51.2 µM). In experiment [4], the result was inactive.
On to `C[C@H]1CC[C@H]2C(C)(C)CCC[C@]2(C)[C@@]1(O)CCC1=CC(=O)OC1`, for which the MIC was found to be 62.5 mg/L (≈ 195 µM) in experiment [1], 125 mg/L (≈ 390 µM) in experiment [2], 125 mg/L (≈ 390 µM) in experiment [3] and 250 mg/L (≈ 780 µM) in experiment [5]. The outcome in experiment [4] was inactive.
